Data taken from ChEMBL document CHEMBL4765436, “Discovery, structure-activity relationship study and biological evaluation of 2-thioureidothiophene-3-carboxylates as a novel class of C-X-C chemokine receptor 2 (CXCR2) antagonists” (Eur J Med Chem, 2020).
pIC50, pKi: −log10 of the molar value. Calls of active or inactive are those of the source. The calls are words filed in the database; no cut-off is given here.

Legend:
[1] = target: T1, C-X-C chemokine receptor type 2 (Homo sapiens, UniProt P25025); experiment: Antagonist activity at CXCR2 (unknown origin) expressed in U2OS cells cotransfected with beta-arrestin/TEV protease fusion protein and beta-lactamase assessed as inhibition of CXCL8-induced beta arrestin2 recruitment preincubated for 30 mins followed by CXCL8 stimulation and measured after 5 hrs by FRET based fluorescence/Tango assay; format: cell-based
T1 sequence (P25025 whole entry): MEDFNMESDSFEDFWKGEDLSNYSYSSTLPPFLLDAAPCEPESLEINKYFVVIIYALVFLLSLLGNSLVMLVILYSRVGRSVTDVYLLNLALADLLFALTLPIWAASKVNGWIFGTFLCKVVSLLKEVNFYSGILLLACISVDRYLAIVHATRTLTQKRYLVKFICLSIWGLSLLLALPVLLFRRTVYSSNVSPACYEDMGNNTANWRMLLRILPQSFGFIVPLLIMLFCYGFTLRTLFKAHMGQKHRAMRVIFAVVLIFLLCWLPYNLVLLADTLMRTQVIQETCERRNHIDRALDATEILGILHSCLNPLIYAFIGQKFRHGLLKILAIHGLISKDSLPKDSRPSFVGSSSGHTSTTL

Translocator protein [2] = target: T2, Translocator protein (Homo sapiens, UniProt P30536); experiment: Inhibition of PBR (unknown origin) at 10 uM by radioligand binding assay relative to control
Method in brief: (§1)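 Primary radioligand binding screen across 50 GPCRs at a single concentration of 10 μM. Compounds with ≥50% inhibition went on to secondary binding.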

[3] = target: T3, Alpha-2A adrenergic receptor (Homo sapiens) (UniProt P08913); experiment: Inhibition of alpha 2a-adrenergic receptor (unknown origin) at 10 uM by radioligand binding assay relative to control; method in brief: as §1
T3 sequence (whole entry): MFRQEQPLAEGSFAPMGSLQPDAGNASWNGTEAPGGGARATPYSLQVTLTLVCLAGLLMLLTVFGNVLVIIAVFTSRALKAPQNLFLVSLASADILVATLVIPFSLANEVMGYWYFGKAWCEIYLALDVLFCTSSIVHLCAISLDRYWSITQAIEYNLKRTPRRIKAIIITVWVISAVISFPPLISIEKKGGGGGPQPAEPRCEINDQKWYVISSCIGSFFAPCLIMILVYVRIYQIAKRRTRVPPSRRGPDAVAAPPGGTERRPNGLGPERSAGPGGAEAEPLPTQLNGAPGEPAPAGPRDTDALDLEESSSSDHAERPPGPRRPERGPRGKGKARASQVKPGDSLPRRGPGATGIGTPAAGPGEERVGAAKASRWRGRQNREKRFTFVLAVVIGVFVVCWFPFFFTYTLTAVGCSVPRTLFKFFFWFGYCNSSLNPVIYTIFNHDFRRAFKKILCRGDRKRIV

Translocator protein [4] = target: T2, Translocator protein; experiment: Inhibition of PBR (unknown origin) by radioligand binding assay
Method in brief: (§2)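 Secondary radioligand binding assay determining equilibrium binding affinity (Ki).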

[5] = target: T4, Alpha-2A adrenergic receptor (Homo sapiens, UniProt P08913); experiment: Inhibition of alpha 2a-adrenergic receptor (unknown origin) by radioligand binding assay; method in brief: as §2
T4 sequence (P08913 whole entry): T3 sequence (whole entry)

[6] = target: T5, C-X-C chemokine receptor type 2 (Homo sapiens) (UniProt P25025); experiment: Antagonist activity at CXCR2 (unknown origin) expressed in HEK293T cells cotransfected with GFP and p22F assessed as inhibition of CXCL8-reduced cAMP production at 10 uM incubated for 10 mins followed by CXCL8 stimulation and measured after 10 mins by luminescence based assay; format: functional, cell-based; settings: time 20.0 min
T5 sequence (whole entry): T1 sequence (P25025 whole entry)
Method in brief: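 293T-CXCR2-GFP-p22F cells express a cAMP-sensitive firefly luciferase. They were seeded at 30000 cells/well overnight in CO2-independent medium with 10% FBS, then incubated with 1% cAMP reagent for 2 h at 37 °C. Cells were pretreated with compound for 10 min, given CXCL8 (50 nM) for 10 min, then stimulated with forskolin (50 μM) until maximal signal (~80 min). Luminescence read-out.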

[7] = target: T5, C-X-C chemokine receptor type 2 (Homo sapiens); experiment: Antagonist activity at CXCR2 (unknown origin) expressed in HEK293T cells cotransfected with GFP assessed as inhibition of CXCL8-induced ERK1/2 phosphorylation pretreated at 10 to 30 uM followed by treated with CXCL8 by immunoblot assay; format: cell-based; settings: filed as antagonist, dose 10-30 µM
Method in brief: (§3)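 293T-CXCR2-GFP cells (5 x 10^5/well) were attached overnight, treated with compounds and lysed in RIPA buffer with protease/phosphatase inhibitors. Lysates were normalized by BCA and resolved on 10% SDS-PAGE. Blots were probed overnight at 4 °C with antibodies (1:500-1:1000) to p-ERK1/2, p-JNK, p-cJUN or p-p38, then with a fluorescent secondary antibody, and imaged by infrared imaging.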

[8] = target: T5, C-X-C chemokine receptor type 2 (Homo sapiens); experiment: Antagonist activity at CXCR2 (unknown origin) expressed in HEK293T cells cotransfected with GFP assessed as inhibition of CXCL8-induced p38 phosphorylation at 10 to 30 uM post CXCL8 treatment by immunoblot assay; format: cell-based; settings: dose 10-30 µM; method in brief: as §3
[9] = target: T5, C-X-C chemokine receptor type 2 (Homo sapiens); experiment: Antagonist activity at CXCR2 (unknown origin) expressed in HEK293T cells cotransfected with GFP assessed as inhibition of CXCL8-induced JNK phosphorylation at 10 to 30 uM post CXCL8 treatment by immunoblot assay; format: cell-based; settings: dose 10-30 µM; method in brief: as §3
[10] = target: T5, C-X-C chemokine receptor type 2 (Homo sapiens); experiment: Antagonist activity at CXCR2 (unknown origin) expressed in HEK293T cells cotransfected with GFP assessed as inhibition of CXCL8-induced cJUN phosphorylation at 10 to 30 uM post CXCL8 treatment by immunoblot assay; format: cell-based; settings: dose 10-30 µM; method in brief: as §3
[11] = target: T5, C-X-C chemokine receptor type 2 (Homo sapiens); experiment: Antagonist activity at CXCR2 (unknown origin) expressed in HEK293T cells cotransfected with GFP assessed as inhibition of CXCL8-induced AKT phosphorylation at 10 to 30 uM post CXCL8 treatment by immunoblot assay; format: cell-based; settings: dose 10-30 µM
U2OS = experiment: Antimigratory activity against human U2OS cells overexpressing CXCR2/bla assessed as reduction in CXCL8-mediated wound closure at 10 uM incubated for 20 mins followed by CXCL8 stimulation and measured after 24 hrs by Giemsa staining based scratch wound healing assay; format: functional, cell-based; settings: time 24.3 hrs
Method in brief: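 CXCR2-bla U2OS cells were seeded at 35000/well in DMEM with 1% FBS overnight and scratched with a pipette tip. Compounds (10 μM) were added for 20 min, then CXCL8 (60 nM) for 24 h; unstimulated wells served as control. Cells were methanol-fixed, Giemsa-stained and imaged by transmitted light. Two independent experiments were run in duplicate.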

SK-OV-3 [12] = experiment: Inhibition of colony formation in human SK-OV-3 cells at 8.9 to 20 uM incubated for 7 to 10 days in presence of doxorubicin by crystal violet staining based assay; format: functional, cell-based; settings: dose 8.9-20 µM, time 7-10 day
Method in brief: (§4)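 Colony formation: cells were seeded at 300/well, attached overnight, then treated with compounds for 7-10 days until colonies formed in DMSO wells. Colonies were stained with 0.05% crystal violet for 30 min and washed with water.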

[13] = target: C-X-C chemokine receptor type 4 (Homo sapiens, UniProt P61073); experiment: Antagonist activity at CXCR4 (unknown origin) expressed in U2OS cells cotransfected with beta-arrestin/TEV protease fusion protein and beta-lactamase assessed as inhibition of SDF1-alpha-induced beta arrestin2 recruitment preincubated for 30 mins followed by SDF1-alpha stimulation and measured after 5 hrs by FRET based fluorescence/Tango assay
SK-OV-3 [14] = experiment: Inhibition of colony formation in human SK-OV-3 cells at 38 nM incubated for 7 to 10 days by crystal violet staining based assay; format: functional, cell-based; settings: time 7-10 day; method in brief: as §4
[15] = target: T6, 5-hydroxytryptamine receptor 2B (Homo sapiens, UniProt P41595); experiment: Inhibition of 5-HT2B (unknown origin) at 10 uM by radioligand binding assay relative to control; method in brief: as §1
[16] = target: T6, 5-hydroxytryptamine receptor 2B; experiment: Inhibition of 5-HT2B (unknown origin) by radioligand binding assay; method in brief: as §2

T2 sequence (P30536 whole entry): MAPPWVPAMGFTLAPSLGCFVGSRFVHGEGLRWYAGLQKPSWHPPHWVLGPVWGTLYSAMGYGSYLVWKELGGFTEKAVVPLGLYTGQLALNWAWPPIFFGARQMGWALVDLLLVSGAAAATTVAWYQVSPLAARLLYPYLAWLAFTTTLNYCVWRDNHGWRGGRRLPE
T6 sequence (P41595 whole entry): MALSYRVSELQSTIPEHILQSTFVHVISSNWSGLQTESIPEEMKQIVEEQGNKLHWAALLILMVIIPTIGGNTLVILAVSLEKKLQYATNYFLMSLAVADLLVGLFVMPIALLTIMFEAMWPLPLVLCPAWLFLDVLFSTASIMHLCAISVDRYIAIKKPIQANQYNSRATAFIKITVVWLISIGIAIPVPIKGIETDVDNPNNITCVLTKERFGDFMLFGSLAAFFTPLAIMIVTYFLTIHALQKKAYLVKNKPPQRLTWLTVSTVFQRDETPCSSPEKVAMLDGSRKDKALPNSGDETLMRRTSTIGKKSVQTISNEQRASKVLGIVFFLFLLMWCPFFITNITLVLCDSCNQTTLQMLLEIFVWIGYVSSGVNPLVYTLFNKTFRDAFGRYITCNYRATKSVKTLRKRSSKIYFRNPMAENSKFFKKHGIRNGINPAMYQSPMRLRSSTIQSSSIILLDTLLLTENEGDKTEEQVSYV
Chain of C-X-C chemokine receptor type 4 (P61073 whole entry, the tested form may be a part): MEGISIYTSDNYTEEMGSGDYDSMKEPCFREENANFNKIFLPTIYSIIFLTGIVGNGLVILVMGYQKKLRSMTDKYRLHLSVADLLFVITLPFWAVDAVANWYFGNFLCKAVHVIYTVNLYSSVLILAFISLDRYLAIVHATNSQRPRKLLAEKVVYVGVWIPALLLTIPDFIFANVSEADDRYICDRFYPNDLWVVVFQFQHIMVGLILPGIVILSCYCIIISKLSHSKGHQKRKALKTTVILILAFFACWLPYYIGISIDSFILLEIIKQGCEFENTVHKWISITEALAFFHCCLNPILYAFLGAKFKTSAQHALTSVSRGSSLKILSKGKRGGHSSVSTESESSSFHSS

Row | pIC50 [1] | inhibition (Translocator protein [2]) | inhibition [3] | pKi (Translocator protein [4]) | pKi [5] | Activity [6] | Activity [7] | Activity [8] | Activity [9] | Activity [10] | Activity [11] | pIC50 [13] | inhibition [15] | pKi [16] | Compound | inhibition (U2OS) | inhibition (SK-OV-3 [12]) | inhibition (SK-OV-3 [14])
1 | 5.80 | 64% | 59% | < 5.00 | < 5.00 | inactive | Active | inactive | inactive | inactive | inactive | < 4.52 |  |  | C[C@@H](NC(=S)Nc1sc2c(c1C(=O)OC(C)(C)C)CCOC2)c1ccccc1 | Active | Active | 
2 |  |  |  |  |  |  |  |  |  |  |  |  |  |  | COc1cccc2c1C(=O)c1c(O)c3c(c(O)c1C2=O)C[C@@](O)(C(=O)CO)C[C@@H]3O[C@H]1C[C@H](N)[C@H](O)[C@H](C)O1 |  |  | inactive
3 | 5.77 | 63.1% | 55.2% | 5.40 | < 5.00 |  |  |  |  |  |  | < 4.82 | 58% | < 5.00 | CC1COCc2sc(NC(=S)Nc3ccccc3)c(C(=O)OC(C)(C)C)c21 (centres undefined) |  | Active | 
